Calls of active or inactive are those of the source. The calls are words filed in the database; no cut-off is given here.
What was measured:
Homo sapiens [1] = species on record: Homo sapiens; test: Selectivity for human NTMT2 over human SMYD2 at 100 uM
Summary of the method: (§1)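 Single-point panel screen against 41 PKMTs, PRMTs, DNMTs and NTMT1/2. Each compound was tested at 100 µM, in duplicate (n=2).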

Homo sapiens [2] = species on record: Homo sapiens; test: Selectivity for human NTMT1 over human G9a at 100 uM
Summary of the method: (§2)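 Panel of 41 PKMTs, PRMTs, DNMTs and NTMT1/2, tested at 100 µM compound in duplicate (n=2).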

Homo sapiens [3] = species on record: Homo sapiens; test: Selectivity for human NTMT1 over human PRDMT4 at 100 uM; summary of the method: as §2
Homo sapiens [4] = species on record: Homo sapiens; test: Selectivity for human NTMT2 over human SET8 at 100 uM; summary of the method: as §1
Homo sapiens [5] = species on record: Homo sapiens; test: Selectivity for human NTMT1 over human SET8 at 100 uM; summary of the method: as §2
Homo sapiens [6] = species on record: Homo sapiens; test: Selectivity for human NTMT1 over human ASH1L at 100 uM; summary of the method: as §2
Homo sapiens [7] = species on record: Homo sapiens; test: Selectivity for human NTMT2 over human EZH2 complex at 100 uM; summary of the method: as §1
Homo sapiens [8] = species on record: Homo sapiens; test: Selectivity for human NTMT1 over human EZH2 complex Y641F mutant at 100 uM; summary of the method: as §2
Homo sapiens [9] = species on record: Homo sapiens; test: Selectivity for human NTMT1 over human DOT1L at 100 uM; summary of the method: as §2
Homo sapiens [10] = species on record: Homo sapiens; test: Selectivity for human NTMT1 over human PRDMT5 at 100 uM; summary of the method: as §2
Homo sapiens [11] = species on record: Homo sapiens; test: Selectivity for human NTMT2 over human PRDMT5/MEP50 complex at 100 uM; summary of the method: as §1
Homo sapiens [12] = species on record: Homo sapiens; test: Selectivity for human NTMT2 over human NSD3 at 100 uM; summary of the method: as §1
Homo sapiens [13] = species on record: Homo sapiens; test: Selectivity for human NTMT1 over human SET7/9 at 100 uM; summary of the method: as §2
Homo sapiens [14] = species on record: Homo sapiens; test: Selectivity for human NTMT2 over human MLL1 complex at 100 uM; summary of the method: as §1
[15] = molecular target: Protein arginine N-methyltransferase 1 (Rattus norvegicus, UniProt Q63009); test: Inhibition of rat His6-tagged PRMT1 expressed in Escherichia coli BL21(DE3) using H4-21 peptide as substrate preincubated for 10 mins in presence of SAM followed by substrate addition by fluorescence assay
Homo sapiens [16] = species on record: Homo sapiens; test: Selectivity for human NTMT2 over human GLP at 100 uM; summary of the method: as §1
Homo sapiens [17] = species on record: Homo sapiens; test: Selectivity for human NTMT1 over human DNMT1 at 100 uM; summary of the method: as §2
Homo sapiens [18] = species on record: Homo sapiens; test: Selectivity for human NTMT1 over human PRDMT1 at 100 uM; summary of the method: as §2
Homo sapiens [19] = species on record: Homo sapiens; test: Selectivity for human NTMT2 over human MLL3 complex at 100 uM; summary of the method: as §1
Homo sapiens [20] = species on record: Homo sapiens; test: Selectivity for human NTMT1 over human NSD2 at 100 uM; summary of the method: as §2
[21] = molecular target: T1, N-terminal Xaa-Pro-Lys N-methyltransferase 1 (Homo sapiens) (UniProt Q9BV86); test: Substrate activity at recombinant human full-length His6-tagged NTMT1 (1 to 222 residues) expressed in Escherichia coli BL21-CodonPlus(DE3)-RIL competent cells by MALDI-MS analysis
T1 sequence (whole entry): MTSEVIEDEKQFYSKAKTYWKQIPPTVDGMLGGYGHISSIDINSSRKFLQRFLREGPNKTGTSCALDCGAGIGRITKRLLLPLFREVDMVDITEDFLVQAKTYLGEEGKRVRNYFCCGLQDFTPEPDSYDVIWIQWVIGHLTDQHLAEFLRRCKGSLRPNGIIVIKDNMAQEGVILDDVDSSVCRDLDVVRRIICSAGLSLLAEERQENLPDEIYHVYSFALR

Homo sapiens [22] = species on record: Homo sapiens; test: Selectivity for human NTMT2 over human NSD2 at 100 uM; summary of the method: as §1
Homo sapiens [23] = species on record: Homo sapiens; test: Selectivity for human NTMT2 over human EZH1 complex at 100 uM; summary of the method: as §1
Homo sapiens [24] = species on record: Homo sapiens; test: Selectivity for human NTMT2 over human PRDMT7 at 100 uM; summary of the method: as §1
Homo sapiens [25] = species on record: Homo sapiens; test: Selectivity for human NTMT1 over human DNMT3a at 100 uM; summary of the method: as §2
Homo sapiens [26] = species on record: Homo sapiens; test: Selectivity for human NTMT1 over human MLL1 complex at 100 uM; summary of the method: as §2
Homo sapiens [27] = species on record: Homo sapiens; test: Selectivity for human NTMT2 over human PRDMT8 at 100 uM; summary of the method: as §1
Homo sapiens [28] = species on record: Homo sapiens; test: Selectivity for human NTMT1 over human PRDMT6 at 100 uM; summary of the method: as §2
Homo sapiens [29] = species on record: Homo sapiens; test: Selectivity for human NTMT1 over human GLP at 100 uM; summary of the method: as §2
Homo sapiens [30] = species on record: Homo sapiens; test: Selectivity for human NTMT2 over human SUV420H1TV2 at 100 uM; summary of the method: as §1
Homo sapiens [31] = species on record: Homo sapiens; test: Selectivity for human NTMT2 over human PRDMT1 at 100 uM; summary of the method: as §1
Homo sapiens [32] = species on record: Homo sapiens; test: Selectivity for human NTMT1 over human MLL3 complex at 100 uM; summary of the method: as §2
Homo sapiens [33] = species on record: Homo sapiens; test: Selectivity for human NTMT1 over GST-tagged human METTL21A at 100 uM; summary of the method: as §2
Homo sapiens [34] = species on record: Homo sapiens; test: Selectivity for human NTMT1 over human NSD2 T1150A mutant at 100 uM; summary of the method: as §2
Homo sapiens [35] = species on record: Homo sapiens; test: Selectivity for human NTMT1 over human NSD3 at 100 uM; summary of the method: as §2
Homo sapiens [36] = species on record: Homo sapiens; test: Selectivity for human NTMT2 over human NSD2 T1150A mutant at 100 uM; summary of the method: as §1
Homo sapiens [37] = species on record: Homo sapiens; test: Selectivity for human NTMT2 over human PRDMT4 at 100 uM; summary of the method: as §1
Homo sapiens [38] = species on record: Homo sapiens; test: Selectivity for human NTMT1 over human NSD2 E1099K mutant at 100 uM; summary of the method: as §2
Homo sapiens [39] = species on record: Homo sapiens; test: Selectivity for human NTMT2 over human SET7/9 at 100 uM; summary of the method: as §1
Homo sapiens [40] = species on record: Homo sapiens; test: Selectivity for human NTMT2 over human PRDMT3 at 100 uM; summary of the method: as §1
Homo sapiens [41] = species on record: Homo sapiens; test: Selectivity for human NTMT2 over human PRDMT6 at 100 uM; summary of the method: as §1
[42] = molecular target: T2, N-terminal Xaa-Pro-Lys N-methyltransferase 1 (Homo sapiens, UniProt Q9BV86); test: Inhibition of recombinant human full-length His6-tagged NTMT1 (1 to 222 residues) expressed in Escherichia coli BL21-CodonPlus(DE3)-RIL competent cells pre-incubated for 10 mins in presence of SAM and SAHH before RCC1-6 addition and measured after 15 mins by fluorescence based SAHH-coupled assay
T2 sequence (Q9BV86 whole entry): T1 sequence (whole entry)
Summary of the method: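 Pre-incubated 10 min at 37 °C, then started with RCC1-6 (10 µL of 50 µM stock in 100 µL). Line 11 screened at 30 µM; line 12 used 0–100 µM three-fold series, four-parameter fit. Triplicate.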

Homo sapiens [43] = species on record: Homo sapiens; test: Selectivity for human NTMT1 over human SUV420H1TV2 at 100 uM; summary of the method: as §1
Homo sapiens [44] = species on record: Homo sapiens; test: Selectivity for human NTMT2 over human MLL4 complex at 100 uM; summary of the method: as §1
Homo sapiens [45] = species on record: Homo sapiens; test: Selectivity for human NTMT2 over human PRDMT5 at 100 uM; summary of the method: as §1
Homo sapiens [46] = species on record: Homo sapiens; test: Selectivity for human NTMT1 over human PRDMT8 at 100 uM; summary of the method: as §2
Homo sapiens [47] = species on record: Homo sapiens; test: Selectivity for human NTMT2 over human DNMT3b/3L at 100 uM; summary of the method: as §1
[48] = Drug penetration in human HCT116 cells at 100 uM by MALDI-MS analysis; assay type: ADME, cell-based; settings: hct-116, 100 µM
Summary of the method: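 HCT116 cells in McCoy's 5A with 10% FBS and 1% antibiotic-antimycotic, seeded at 0.1 × 10^6 cells/mL in 24-well plates and held overnight at 37 °C, 5% CO2. Compound added for the specified time, with TAT peptide as control. Cells washed three times with PBS, lysed by two snap-freezes in liquid nitrogen, and the lysate checked for compound by MALDI with DHB matrix.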

Chain of Protein arginine N-methyltransferase 1 (Q63009 whole entry): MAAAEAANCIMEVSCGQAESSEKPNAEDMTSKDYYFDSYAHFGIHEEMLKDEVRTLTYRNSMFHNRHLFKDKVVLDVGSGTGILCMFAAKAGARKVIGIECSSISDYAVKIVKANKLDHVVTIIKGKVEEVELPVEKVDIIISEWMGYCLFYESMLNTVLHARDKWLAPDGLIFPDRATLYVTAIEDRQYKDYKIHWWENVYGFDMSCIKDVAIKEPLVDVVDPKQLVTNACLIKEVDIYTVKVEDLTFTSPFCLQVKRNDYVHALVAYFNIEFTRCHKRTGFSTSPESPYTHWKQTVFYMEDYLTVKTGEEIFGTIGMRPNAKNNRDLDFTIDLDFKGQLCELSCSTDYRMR

In the case of `N=C(N)NCCC[C@H](NC(=O)[C@H](CCCCN)NC(=O)[C@@H]1CCCN1C(=O)Cc1ccc(O)cc1)C(N)=O`, the Selectivity ratio (Homo sapiens [1]) is reported as over 100, the Selectivity ratio (Homo sapiens [2]) is reported as over 100 and the Selectivity ratio (Homo sapiens [3]) is reported as over 100. For the same molecule, the Selectivity ratio (Homo sapiens [4]) was over 100, the Selectivity ratio (Homo sapiens [5]) was over 100 and the Selectivity ratio (Homo sapiens [6]) was over 100. For the same molecule, the Selectivity ratio (Homo sapiens [7]) was over 100, the Selectivity ratio (Homo sapiens [8]) was over 100 and the Selectivity ratio (Homo sapiens [9]) was over 100. It also gave a Selectivity ratio (Homo sapiens [10]) of over 100, a Selectivity ratio (Homo sapiens [11]) of over 100 and a Selectivity ratio (Homo sapiens [12]) of over 100. For the same molecule, the Selectivity ratio (Homo sapiens [13]) was over 100, the Selectivity ratio (Homo sapiens [14]) was over 100 and the IC50 [15] was over 100 µM. For the same molecule, the Selectivity ratio (Homo sapiens [16]) was over 100, the Selectivity ratio (Homo sapiens [17]) was over 100 and the Selectivity ratio (Homo sapiens [18]) was over 100. For the same molecule, the Selectivity ratio (Homo sapiens [19]) was over 100, the Selectivity ratio (Homo sapiens [20]) was over 100 and the Activity [21] was “inactive”. The Selectivity ratio (Homo sapiens [22]) was over 100, the Selectivity ratio (Homo sapiens [23]) was over 100 and the Selectivity ratio (Homo sapiens [24]) was over 100. The Selectivity ratio (Homo sapiens [25]) was over 100, the Selectivity ratio (Homo sapiens [26]) was over 100 and the Selectivity ratio (Homo sapiens [27]) was over 100. For the same molecule, the Selectivity ratio (Homo sapiens [28]) was over 100, the Selectivity ratio (Homo sapiens [29]) was over 100 and the Selectivity ratio (Homo sapiens [30]) was over 100. It also gave a Selectivity ratio (Homo sapiens [31]) of over 100, a Selectivity ratio (Homo sapiens [32]) of over 100 and a Selectivity ratio (Homo sapiens [33]) of over 100. For the same molecule, the Selectivity ratio (Homo sapiens [34]) was over 100, the Selectivity ratio (Homo sapiens [35]) was over 100 and the Selectivity ratio (Homo sapiens [36]) was over 100. It also gave a Selectivity ratio (Homo sapiens [37]) of over 100, a Selectivity ratio (Homo sapiens [38]) of over 100 and a Selectivity ratio (Homo sapiens [39]) of over 100. For the same molecule, the Selectivity ratio (Homo sapiens [40]) was over 100, the Selectivity ratio (Homo sapiens [41]) was over 100 and the IC50 [42] was 0.89 µM. It also gave a Selectivity ratio (Homo sapiens [43]) of over 100, a Selectivity ratio (Homo sapiens [44]) of over 100 and a Selectivity ratio (Homo sapiens [45]) of over 100. For the same molecule, the Selectivity ratio (Homo sapiens [46]) was over 100, the Selectivity ratio (Homo sapiens [47]) was over 100 and the Drug uptake [48] was “Not Active”.

From ChEMBL document CHEMBL4725283, “Selective Peptidomimetic Inhibitors of NTMT1/2: Rational Design, Synthesis, Characterization, and Crystallographic Studies” (J Med Chem, 2020)
